This is an account of results in ChEMBL document CHEMBL1141390, “20S-protopanaxadiol-induced programmed cell death in glioma cells through caspase-dependent and -independent pathways” (J Nat Prod, 2007).

The test system of series [1] is SF-188. The experiment in a line: Inhibition of 20S-protopanaxadiol-induced apoptosis in human SF188 cells after 8 hrs by MTT assay. Format: functional. More on the design: scale not given: the % may be the effect or the level left. Put shortly:
(§1)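 SF188 cells were seeded at 2.5 × 10^5/mL 24 h before use. For the inhibitor arm, cells were pretreated for 2 h with various concentrations of Z-VAD-FMK, then 43.4 µM compound was added. Viability was read by MTT assay 8 h after compound addition.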
For orientation: Formazan colour is commonly taken as a measure of viable cells.

Series [2] relates to SF-188. The series can be described thus: Inhibition of cycloheximide-induced apoptosis in human SF188 cells. Format: functional, cell-based.
For series [3], the system named is SF-188. The series can be described thus: Inhibition of TNF-alpha-induced apoptosis in human SF188 cells. Format: functional, cell-based.
The test system of series [4] is SF-188. The experiment in a line: Inhibition of 20S-protopanaxadiol-induced activation of caspases in human SF188 cells. Format: cell-based.
The target of another series is T1, Caspase-9 (Homo sapiens) (UniProt P55211).
T1 sequence (whole entry): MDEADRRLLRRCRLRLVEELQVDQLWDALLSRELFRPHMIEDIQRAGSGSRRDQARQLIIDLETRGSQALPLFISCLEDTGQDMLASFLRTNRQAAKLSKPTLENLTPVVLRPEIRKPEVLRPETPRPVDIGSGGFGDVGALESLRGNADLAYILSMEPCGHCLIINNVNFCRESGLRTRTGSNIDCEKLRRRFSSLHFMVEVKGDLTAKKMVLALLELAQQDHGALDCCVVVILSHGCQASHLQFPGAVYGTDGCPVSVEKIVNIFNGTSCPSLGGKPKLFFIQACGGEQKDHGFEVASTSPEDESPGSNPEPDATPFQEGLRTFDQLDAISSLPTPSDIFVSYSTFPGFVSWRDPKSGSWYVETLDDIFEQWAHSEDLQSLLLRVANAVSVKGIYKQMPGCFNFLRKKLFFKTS
The experiment in a line: Activation of caspase 9 in human SF188 cells at 108.4 uM. Format: cell-based. The conditions noted are these: SF-188. Put shortly:
(§2)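 Western blot of SF188 lysates after treatment with 108.4 µM compound, sampled at different time points or at different concentrations. 50 µg total protein loaded per lane. Pro-caspase and cleaved (active) caspase bands were detected, with actin as loading control.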

Series [5] concerns SF-188. The experiment in a line: Cell viability in human SF188 cells in presence of tBHQ at 86.8 uM. It is filed as functional.
Series [6] concerns SF-188. The series can be described thus: Cell viability of human SF188 cells in presence of tBHQ, Z-VAD-FMK. Format: functional.
The test system of series [7] is SF-188. The experiment in a line: Reduction of Akt phosphorylation in human SF188 cells after 5 hrs. Format: cell-based.
Series [8] concerns SF-188. The experiment in a line: Induction of autophagy in human SF188 cells by MDC staining at 108.4 uM after 4 hrs. It is filed as functional, cell-based. Put shortly:
(§3)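 SF188 and U87MG cells were treated with 43.4 or 108.4 µM compound for 4 h. Autophagic vacuoles were then visualized by monodansylcadaverine (MDC) staining.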

The subject of series [9] is SF-188. The experiment in a line: Induction of autophagy in human SF188 cells by MDC staining at 43.4 uM after 4 hrs. Format: functional, cell-based. In a few lines:
as §3

The nature of series [10]: Cytotoxicity against human U87MG cells at 108.4 uM after 24 hrs by MTT assay. Format: cell-based. The conditions noted are these: u-87mg atcc. Put shortly: (§4)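 Glioma cells seeded at 2.5 × 10^5/mL 24 h before treatment, then exposed to a range of concentrations for 24 h. Viability was measured by MTT assay, and cell death was read from the 24 h dose-response curve.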

A short description of series [11]: Cytotoxicity against human SF188 cells at 108.4 uM within 10 hrs by MTT assay. Format: cell-based. The settings on record: sf-188, 10 h. In a few lines: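 Cells seeded at 2.5 × 10^5/mL 24 h beforehand were treated with 108.4 µM. Viability was measured by MTT assay at 1, 4, 6, 8, 10 and 24 h after treatment.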
Series [12] relates to SF-188. The experiment in a line: Cell viability in human SF188 cells in presence of Z-VAD-FMK. It is filed as functional.
Series [13] has as its system SF-188. The experiment in a line: Induction of apoptosis in human SF188 cells at 108.4 uM within 3 hrs. It is filed as functional. Put shortly: (§5)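 SF188 or U87MG cells were treated with 108 µM compound and stained by TUNEL (ApopTag). Apoptotic cells were counted as % TUNEL-positive: at 3 h for SF188, at 7 h for U87MG. Untreated cells served as controls.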
Series [14] can be described thus: Cytotoxicity against human U87MG cells after 24 hrs. Format: cell-based, U-87MG ATCC. The settings on record: U-87 MG. In a few lines:
as §4

The nature of series [15]: Cytotoxicity against human SF188 cells at 43.4 uM after 24 hrs by MTT assay. It is filed as cell-based. The conditions noted are these: sf-188, 24 h. In a few lines: as §4
In another series the target is Caspase-8 (Homo sapiens) (UniProt Q14790). The series can be described thus: Activation of caspase 8 in human SF188 cells at 108.4 uM. The settings on record: SF-188. Format: cell-based. In a few lines:
as §2

Series [16] has as its system U-87 MG. The experiment in a line: Induction of autophagy in human U87MG cells by MDC staining at 108.4 uM after 4 hrs. Format: functional, cell-based. The settings on record: U-87MG ATCC. Put shortly: as §3
In series [17] the test system is U-87 MG. The experiment in a line: Induction of apoptosis in human U87MG cells at 108.4 uM within 7 hrs. Format: functional, U-87MG ATCC. In a few lines:
as §5

Series [18] in a line: Cytotoxicity against human SF188 cells after 24 hrs. Format: cell-based. The conditions noted are these: SF-188, 24 h. In a few lines: as §4
In series [19] the test system is U-87MG ATCC. The experiment in a line: Reduction of Akt phosphorylation in human U87MG cells after 7 hrs. Format: cell-based.
Series [20] concerns U-87 MG. The series can be described thus: Increase in superoxide anion level in human U87MG cells after 2 hrs. The conditions noted are these: U-87MG ATCC. Format: functional, cell-based. In a few lines: (§6)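 Superoxide anion was measured by dihydroethidine (HE) fluorescence using flow cytometry in SF188 or U87MG cells 2 h after treatment at several concentrations. Result is reported as the percentage of HE-positive cells.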

The test system of series [21] is SF-188. The series can be described thus: Increase in superoxide anion level in human SF188 cells after 2 hrs. It is filed as functional, cell-based. In a few lines:
as §6

For a further series, the target named is T2, Caspase-7 (Homo sapiens) (UniProt P55210).
T2 sequence (whole entry): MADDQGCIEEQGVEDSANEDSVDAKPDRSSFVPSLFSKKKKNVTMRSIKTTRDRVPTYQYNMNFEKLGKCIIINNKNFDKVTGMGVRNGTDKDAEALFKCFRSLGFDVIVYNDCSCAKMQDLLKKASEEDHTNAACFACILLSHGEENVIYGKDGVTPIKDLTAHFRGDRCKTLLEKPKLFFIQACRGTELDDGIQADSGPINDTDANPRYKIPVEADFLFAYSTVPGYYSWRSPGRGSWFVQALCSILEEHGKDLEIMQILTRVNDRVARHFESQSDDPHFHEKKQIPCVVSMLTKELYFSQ
The experiment in a line: Activation of caspase 7 in human SF188 cells at 108.4 uM. Format: cell-based. The settings on record: SF-188. Put shortly: as §2

The subject of series [22] is SF-188. The series can be described thus: Cell viability in human SF188 cells. Format: functional. Put shortly: as §1
In series [23] the test system is U-87 MG. The experiment in a line: Induction of autophagy in human U87MG cells by MDC staining at 43.4 uM after 4 hrs. The conditions noted are these: U-87MG ATCC. It is filed as functional, cell-based. In a few lines:
as §3

A further series concerns the target T3, Caspase-3 (Homo sapiens) (UniProt P42574).
T3 sequence (whole entry): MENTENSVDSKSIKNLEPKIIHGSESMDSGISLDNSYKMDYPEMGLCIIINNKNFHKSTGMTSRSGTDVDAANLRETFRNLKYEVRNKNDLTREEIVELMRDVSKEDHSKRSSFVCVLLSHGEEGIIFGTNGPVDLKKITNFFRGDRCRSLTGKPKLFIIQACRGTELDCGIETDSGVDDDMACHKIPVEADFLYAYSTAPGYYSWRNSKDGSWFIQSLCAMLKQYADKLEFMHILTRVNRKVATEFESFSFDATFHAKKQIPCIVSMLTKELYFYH
The experiment in a line: Activation of caspase 3 in human SF188 cells at 108.4 uM. It is filed as cell-based. The conditions noted are these: SF-188. In a few lines: as §2

Series [24] deals with U-87MG ATCC. The experiment in a line: Activation of caspases in human U87MG cells. Format: cell-based. In a few lines:
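Western blot of U87MG cells treated with 108.4 µM compound for up to 9 h, probing pro- and cleaved caspases-8 and -3. 50 µg protein per lane. Lysate from treated SF188 cells served as positive control and actin as loading control.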

Molecules are shown by their SMILES. Active and inactive are the calls of the source. No cut-off for these calls is given here. Residues, ends and D or L forms follow the SMILES beside them. *: point of attachment. Cbz = O=C(OCc1ccccc1)*; CH2F = FC*

Caspase-8 (Homo sapiens), sequence (Q14790 217-374 limits assumed): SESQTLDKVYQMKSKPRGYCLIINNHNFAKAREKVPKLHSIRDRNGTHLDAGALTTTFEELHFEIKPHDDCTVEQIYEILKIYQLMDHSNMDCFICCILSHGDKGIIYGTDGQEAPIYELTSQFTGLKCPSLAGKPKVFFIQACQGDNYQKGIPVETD
Caspase-8 (Homo sapiens), sequence (Q14790 385-479 limits assumed): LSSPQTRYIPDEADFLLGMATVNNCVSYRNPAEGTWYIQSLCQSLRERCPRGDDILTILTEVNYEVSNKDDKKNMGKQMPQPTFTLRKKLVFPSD

In turn, `CC(C)[C@H](NC(=O)OCc1ccccc1)C(=O)N[C@@H](C)C(=O)N[C@@H](CC(=O)O)C(=O)CF` (Cbz-Val-Ala-Asp-CH2F) registered an Activity with SF-188 [1] of 44.72%. Besides, the outcome in the series on SF-188 [2], in the series on SF-188 [3] and in the series on SF-188 [4] was Active.

In the case of `CC(C)=CCC[C@](C)(O)[C@H]1CC[C@]2(C)[C@@H]1[C@H](O)C[C@@H]1[C@@]3(C)CC[C@H](O)C(C)(C)[C@@H]3CC[C@]12C`, the outcome at Caspase-9 (Homo sapiens), in the series with SF-188 [8], in the series on SF-188 [9], on Caspase-8 (Homo sapiens), with U-87 MG [16] and in the series on U-87 MG [20] was Active. The outcome with SF-188 [21], on Caspase-7 (Homo sapiens), with U-87 MG [23] and at Caspase-3 (Homo sapiens) was Active. The Activity in the series with SF-188 [5] came to 30.46%; in the series on SF-188 [6], 89.4%; in [10], 90%; in series [11], 90%; in the series with SF-188 [12], 36%; in the series with SF-188 [13] it was 42.67%. Further, the Activity in series [15] was 100%; with U-87 MG [17], 51.01%; with U-87MG ATCC [19] it was “Dose-dependent effect”; in the series on SF-188 [22], 16.5%. The outcome in the series on SF-188 [7] and with U-87MG ATCC [24] was inactive. Further, the concentration for half-maximal inhibition (IC50) amounted to 38 µM in series [14] and 24 µM in series [18].

By IC50 is commonly meant the concentration at which inhibition is half-maximal.
